From PubChem BioAssay AID1800 (The Scripps Research Institute Molecular Screening Center, 2009) come the findings set out here.

Structures are written as SMILES. The campaign covered roughly 290,000 compounds. About 1,600 (0.55%) were called active. The list comes from a sample in which actives are over-represented; it also holds similar structures and randomly drawn compounds. Values without a mark were called inactive.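 Rule for the calls: active = inhibition above the mean of all tested compounds plus 3 SD, set per campaign (cut at about 35% in these data); inactive = the rest.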

For orientation: inhibition means the change of the read-out against control, counted positive when it falls.

For the test, the system named is Hepatitis C virus NS3 helicase. Nature of the test: HCV NS3 DNA unwinding blockers – biochemical, Cy5 molecular beacon fluorescence, primary screen (AID 1800).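 Note: 0% = DMSO wells and 100% = thioflavine S control wells.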 The following applies: at 10.9 µM, hits give high values. In short, it runs like this:
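assay system = NS3 helicase fragment of HCV | buffer or medium = MOPS pH 6.5, MgCl2, DTT, Tween20, BSA | timing = 60 min unwinding reaction at 25 °C after ATP addition | signal = Cy5 beacon fluorescence read at start and 1 h | read-out basis = % inhibition of unwinding | control set = low DMSO, high thioflavine S at 110 µM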
`NS(=O)(=O)c1ccc(-c2ccc(/C=C3\SC(=O)NC3=O)o2)cc1`: the inhibition is 60.5% (active).

In the case of `COc1cc(-c2nn3c(-c4cccc(C)c4)nnc3s2)cc(OC)c1OC`, the inhibition is 12.9%.

Regarding `O=C(CCCN1CCc2[nH]c3ccc(F)cc3c2C1)c1ccc(F)cc1`, the inhibition is -45%.

Consider `COc1ccc(OCC(=O)Nc2nnc(-c3ccco3)s2)cc1`, for which the inhibition is 58.5% (active).

On to `Cc1cccc(N2CCN(C(C)C(=O)N3CCc4ccccc43)CC2)c1C` (stereo unspecified), for which the inhibition was -14.8%.

`Cc1[nH]n(-c2cccc(Cl)c2)c(=O)c1-c1ccc(Cl)cc1`: the inhibition is 1.96%.

For `CC(=O)Nc1ccc(NC(=O)COc2ncnc3ccccc23)cc1`, the inhibition was 8.73%.

In the case of `Cc1c(NC(=O)Nc2cccc([N+](=O)[O-])c2)c(=O)n(-c2ccccc2)n1C`, the inhibition was 4.3%.

On to `Cc1ccc(S(=O)(=O)Oc2ccc(/C=N/NC(=O)c3ccncc3)cc2)cc1`, for which the inhibition was -3.55%.

For the molecule `CCOc1ccc(CN2CCNC(=O)C2CC(=O)NCCCC2CCCC2)cc1` (stereo unspecified), the inhibition is -18.7%.

With `CN1CCN(/N=C/c2ccc(-c3ccc([N+](=O)[O-])cc3)o2)CC1`, the inhibition was -1.77%.

For the molecule `CCOc1ccc(CN2CCN(Cc3c[nH]c4ccccc34)CC2)cc1`, the inhibition was -65.4%.

Regarding `CCOC(=O)c1c(N)nn(C(=O)c2ccccc2)c1-c1ccccc1`, the inhibition was -7.63%.

Turning to `O=C(OCC1O[C@@H](OC(=O)c2cc(O)c(O)c(O)c2)[C@@H](OC(=O)c2cc(O)c(O)c(O)c2)[C@@H](OC(=O)c2cc(O)c(O)c(O)c2)[C@@H]1OC(=O)c1cc(O)c(O)c(O)c1)c1cc(O)c(O)c(O)c1` (stereo partly specified), the inhibition is 63.6% (active).

For `CN(CC1CCCO1)S(=O)(=O)c1ccc(C(=O)Nc2ccc([N+](=O)[O-])cc2)cc1` (stereo unspecified), the inhibition is -4.51%.

`O=C1/C(=C/c2cccs2)CCc2ccccc21`: the inhibition was -2.06%.

In the case of `Cc1cc(N2C(=O)C(=O)/C(=C(/O)c3ccc(Cl)cc3)C2c2cccc(Br)c2)no1` (stereo unspecified), the inhibition is 24.4%.

Consider `CCc1cc2c(=O)n(-c3ccccc3)c(SCC(=O)O)nc2s1`, for which the inhibition was 5.68%.

With `CN(c1ccccc1)S(=O)(=O)c1ccc(C(=O)NCCc2ccccc2)cc1`, the inhibition is -7.81%.

Consider `CCn1cc(C(=O)OCC(=O)Nc2cccc(C)c2)c(=O)c2ccc(C)nc21`, for which the inhibition was 4.57%.

Consider `Cc1cc(C)c2oc(C(=O)Nc3ccc(S(=O)(=O)Nc4nccc(C)n4)cc3)cc(=O)c2c1`, for which the inhibition is -10.1%.

As for `Cc1ccc(C(CC(=O)O)Nc2nc(N3CCCCC3)nc(N3CCCCC3)n2)cc1` (stereo unspecified), the inhibition is 46.7% (active).

Consider `Cc1ccc(Nc2ncnc3c2cnn3C)c(C)c1`, for which the inhibition is 5.11%.

In the case of `O=C(O)c1cc(S(=O)(=O)NC2CCCc3ccccc32)ccc1O` (stereo unspecified), the inhibition is 7.44%.

In the case of `O=C(N/N=C/c1cc(Cl)cc([N+](=O)[O-])c1O)C(O)(c1ccccc1)c1ccccc1`, the inhibition is 24.1%.

Regarding `Cc1ccc(S(=O)(=O)NCCC(c2ccccc2)c2ccccc2)cc1C(=O)O`, the inhibition is 38.8% (active).

For the molecule `O=C(Nc1ccc(N2CCOCC2)cc1)c1ccc(-c2ccccc2[N+](=O)[O-])o1`, the inhibition is -10.2%.

For `Cc1ccc(Nc2nnc(SCC(=O)c3cc4ccccc4o3)s2)cc1C`, the inhibition is 13.9%.

As for `Cc1ccc(S(=O)(=O)NCCCn2ccnc2)cc1C(=O)NC(C)C`, the inhibition is -0.51%.

Consider `CC(C)c1ccc(Nc2nnc(SCC(=O)c3nnc(-c4ccccc4)o3)s2)cc1`, for which the inhibition is 42.3% (active).

As for `CC(=O)N1c2ccc(S(=O)(=O)N3CCCC(C(=O)Nc4ccc(C)cc4C)C3)cc2CC1C` (stereo unspecified), the inhibition was -18.4%.

Turning to `CC(C)(COC(=O)Nc1ccccc1)COC(=O)Nc1ccccc1`, the inhibition is -7.99%.

On to `Cc1ccc(/C=C/C(=O)Nc2cc(S(=O)(=O)N3CCCCCC3)ccc2OCC(F)(F)F)o1`, for which the inhibition is 21.8%.

Regarding `O=C(N/N=C/c1ccc([N+](=O)[O-])o1)c1cn(-c2ccccc2)nc1-c1ccc(F)cc1`, the inhibition was 37% (active).

`Cc1ccc(-c2nn(-c3ccccc3)cc2/C=C2\SC(=S)N(CCCCCC(=O)O)C2=O)o1`: the inhibition is 45.9% (active).

Regarding `COc1cc(NS(=O)(=O)c2ccc(NC(=S)NC(=O)c3ccccc3)cc2)nc(OC)n1`, the inhibition was 11%.

For `c1ccc(-c2cc(-c3nnc4sc(-c5ccccn5)nn34)[nH]n2)cc1`, the inhibition is -7.42%.

For the molecule `CCc1nnc(NC(=O)/C=C/c2ccc(C)o2)s1`, the inhibition was 8.82%.

On to `CCN(CC)CCOc1ccc2c(c1)C(=NNC(=O)c1ccccn1)c1cc(OCCN(CC)CC)ccc1-2`, for which the inhibition is 41% (active).

For `Cc1ccc(-c2n[nH]c(=S)n2/N=C/c2cc3c(cc2[N+](=O)[O-])OCO3)cc1`, the inhibition was 8.58%.

With `O=C(NCc1ccccn1)c1ccc2nc(-c3ccco3)c(-c3ccco3)nc2c1`, the inhibition was 31.3%.

For `CC(=O)N(C)c1ccc(NC(=O)C(F)(F)F)cc1`, the inhibition is -2.62%.

For the molecule `Cc1cc(O)c(C(=O)/C=C/c2c(F)c(F)c(F)c(F)c2F)c(=O)o1`, the inhibition was 53.7% (active).

Turning to `CN(C)S(=O)(=O)c1cccc(-c2nn(-c3ccccc3)cc2/C=C2\SC(=S)N(CC(=O)O)C2=O)c1`, the inhibition is 9.49%.

For the molecule `CCOc1cc(C2C(C(=O)c3ccco3)=C(O)C(=O)N2Cc2ccccc2)ccc1O` (stereo unspecified), the inhibition was 9.26%.

In the case of `CCOC(=O)c1nnn(-c2nonc2OC)c1-c1ccccc1`, the inhibition is 5.43%.

Consider `COc1ccccc1CCCNC(=O)C1CCC(=O)N(CCN2CCOCC2)C1` (stereo unspecified), for which the inhibition is 7.14%.

Consider `Cc1ccc(C(=O)/C=C/Nc2ccc(S(=O)(=O)Nc3onc(C)c3C)cc2)cc1`, for which the inhibition was 23.3%.

As for `Fc1ccc(-c2ccc(-c3nn4c(-c5ccco5)nnc4s3)o2)cc1`, the inhibition was 40.9% (active).

On to `COc1cccc(CNC(=O)c2nnn(CC(=O)Nc3cc(C)ccc3C)c2N)c1`, for which the inhibition is 8.19%.

On to `Brc1ccc(CSc2ccc(-c3ccco3)nn2)cc1`, for which the inhibition was 3.25%.

With `COc1ccc(-c2ocnc2C(=O)Nc2ccc3c(c2)CCC3)cc1`, the inhibition was -14.4%.

On to `COc1cc(/C=C2/C(=O)NN(c3ccc(F)cc3)C2=O)cc([N+](=O)[O-])c1O`, for which the inhibition is 15.7%.

Take `O=C(CCc1ccccc1F)N1CCN(c2ccccc2)CC1`: the inhibition was 8.51%.

Regarding `Cc1ccc(OCC(=O)Nc2nnc(-c3ccco3)s2)cc1`, the inhibition is 13.6%.

Regarding `COc1ccc(-n2ncc3c(SCC(=O)NNC(C)=O)ncnc32)cc1`, the inhibition is 5.53%.
